Measurements taken from ChEMBL document CHEMBL1125826, “Synthesis and biological activity of 5-amino- and 5-hydroxyquinolones, and the overwhelming influence of the remote N1-substituent in determining the structure-activity relationship” (1991).
In brackets after ≈: the same amount, converted by molar mass.

What was measured:
Format in all cases: functional
[1] = MIC ratio measured as the mean MICs of gram-negative bacteria
Outline: (§1)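 Geometric mean of the microtitration MICs (µg/mL) over the Gram-negative organisms, and separately over the Gram-positive organisms, of the 10-strain panel; individual MICs averaged from multiple experiments.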

Klebsiella pneumoniae = assay: Antibacterial activity was determined against gram negative organism, Klebsiella pneumoniae MGH-2; settings: Klebsiella pneumoniae; read-out: MIC
Outline: (§2)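 MIC (µg/mL) by standard microtitration against a panel of 10 Gram-positive and Gram-negative organisms; values averaged from multiple experiments.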

Streptococcus pneumoniae [2] = assay: (§3) Antibacterial activity was determined against gram positive organism, Streptococcus pneumoniae SV-1
Outline: (§4)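 Broth microtitration MIC against a panel of 10 Gram-positive and Gram-negative organisms; MIC in µg/mL, averaged over multiple experiments.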

[3] = MIC ratio measured as the mean MICs of gram-positive bacteria; outline: as §1
Streptococcus pyogenes [4] = assay: Antibacterial activity was determined against gram positive organism, Streptococcus pyogenes C203; settings: Streptococcus pyogenes; read-out: MIC; outline: as §2
Bacteria [5] = assay: Antibacterial activity was determined against gram negative organism, Providencia rettgeri. M1771; settings: Bacteria; read-out: MIC; outline: as §2
Pseudomonas aeruginosa = assay: Antibacterial activity was determined against gram negative organism, Pseudomonas aeruginosa UI-18; settings: Pseudomonas aeruginosa; read-out: MIC; outline: as §2
Escherichia coli [6] = assay: Antibacterial activity was determined against gram negative organism, Escherichia coli vogel; settings: Escherichia coli; read-out: MIC; outline: as §2
Staphylococcus aureus [7] = assay: (§5) Antibacterial activity was determined against gram positive organism, Staphylococcus aureus H228; outline: as §4
[8] = target: T1, DNA gyrase (Escherichia coli) (UniProt P0AES6+P0AES4); assay: Minimum inhibitory concentration against Escherichia coli DNA-gyrase supercoiling assay
Enterococcus faecalis = assay: Antibacterial activity was determined against gram positive organism, Streptococcus faecalis MGH-2; settings: Enterococcus faecalis; read-out: MIC; outline: as §2
Staphylococcus aureus [9] = assay: (§6) Antibacterial activity was determined against gram positive organism, Staphylococcus aureus UC76; outline: as §4
Enterobacter cloacae = assay: Antibacterial activity was determined against gram negative organism, Enterobacter cloacae MA2646; settings: Enterobacter cloacae; read-out: MIC
Streptococcus pneumoniae [10] = assay: The in vivo potency was determined in female charles river CD-1 mice infected with Streptococcus pneumoniae after peroral administration; settings: Streptococcus pneumoniae, po; read-out: PD50
Outline: (§7)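 Acute lethal systemic infection in female CD-1 mice, 16 mice per route; single dose given orally by gavage at the time of challenge; median protective dose (PD50, mg/kg) determined.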

Staphylococcus aureus [11] = assay: as §6; settings: Staphylococcus aureus; read-out: MIC; outline: as §2
Escherichia coli [12] = assay: The in vivo potency was determined in female charles river CD-1 mice infected with Escherichia coli after sc administration; settings: Escherichia coli, sc; read-out: PD50
Outline: (§8)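 Acute lethal systemic infection in female CD-1 mice, 16 mice per route; single subcutaneous dose given at the time of challenge; median protective dose (PD50, mg/kg) determined.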

[13] = target: T1, DNA gyrase (Escherichia coli); assay: Minimum inhibitory concentration against Escherichia coli DNA-gyrase in supercoiling assay
Bacteria [14] = assay: MIC ratio measured as the mean MICs of gram-negative; outline: as §1
Streptococcus pneumoniae [15] = assay: as §3; settings: Streptococcus pneumoniae; read-out: MIC; outline: as §2
Streptococcus pyogenes [16] = assay: The in vivo potency was determined in female charles river CD-1 mice infected with Streptococcus pyogenes after sc administration; settings: Streptococcus pyogenes, sc; read-out: PD50; outline: as §8
Escherichia coli [17] = assay: The in vivo potency was determined in female charles river CD-1 mice infected with Escherichia coli after peroral administration; settings: Escherichia coli, po; read-out: PD50; outline: as §7
Staphylococcus aureus [18] = assay: as §5; settings: Staphylococcus aureus; read-out: MIC; outline: as §2
Bacteria [19] = assay: MIC ratio measured as the mean MICs of gram-positive values; outline: as §1
Streptococcus pyogenes [20] = assay: The in vivo potency was determined in female charles river CD-1 mice infected with Streptococcus pyogenes after peroral administration; settings: Streptococcus pyogenes, po; read-out: PD50; outline: as §7
Streptococcus pneumoniae [21] = assay: The in vivo potency was determined in female charles river CD-1 mice infected with Streptococcus pneumoniae after sc administration; settings: Streptococcus pneumoniae, sc; read-out: PD50; outline: as §8

With `CC1CN(c2cc3c(c(N)c2F)c(=O)c(C(=O)O)cn3-c2ccc(F)cc2F)CCN1` (configuration not stated) the Ratio [1] was 0.3, the MIC (Klebsiella pneumoniae) was 0.2 µg/mL (≈ 0.463 µM) and the MIC (Streptococcus pneumoniae [2]) was 0.2 µg/mL (≈ 0.463 µM). It also gave a Ratio [3] of 0.2, an MIC (Streptococcus pyogenes [4]) of 0.4 µg/mL (≈ 0.925 µM) and an MIC (Bacteria [5]) of 0.4 µg/mL (≈ 0.925 µM). For the same compound, the MIC (Pseudomonas aeruginosa) was 1.6 µg/mL (≈ 3.7 µM), the MIC (Escherichia coli [6]) was 0.1 µg/mL (≈ 0.231 µM) and the MIC (Staphylococcus aureus [7]) was 0.2 µg/mL (≈ 0.463 µM). The MIC [8] was 2.5 µg/mL (≈ 5.78 µM), the MIC (Enterococcus faecalis) was 0.4 µg/mL (≈ 0.925 µM) and the MIC (Staphylococcus aureus [9]) was 0.05 µg/mL (≈ 0.116 µM). It also gave an MIC (Enterobacter cloacae) of 0.2 µg/mL (≈ 0.463 µM).
In the case of `NC1CCN(c2c(F)c(O)c3c(=O)c(C(=O)O)cn(C4CC4)c3c2F)C1` (configuration not stated), the MIC (Klebsiella pneumoniae) is reported as 0.025 µg/mL (≈ 0.0684 µM), the ED50 (Streptococcus pneumoniae [10]) is reported as 107 mg/kg and the MIC (Staphylococcus aureus [11]) is reported as 0.025 µg/mL (≈ 0.0684 µM). It also gave an MIC (Streptococcus pyogenes [4]) of 0.05 µg/mL (≈ 0.137 µM), an ED50 (Escherichia coli [12]) of 0.5 mg/kg and an MIC [13] of 0.5 µg/mL (≈ 1.37 µM). It also gave an MIC (Bacteria [5]) of 0.05 µg/mL (≈ 0.137 µM), an MIC (Pseudomonas aeruginosa) of 0.2 µg/mL (≈ 0.547 µM) and an MIC (Escherichia coli [6]) of 0.013 µg/mL (≈ 0.0356 µM). For the same compound, the Ratio (Bacteria [14]) was 0.034, the MIC (Streptococcus pneumoniae [15]) was 0.05 µg/mL (≈ 0.137 µM) and the ED50 (Streptococcus pyogenes [16]) was 11 mg/kg. The MIC (Enterococcus faecalis) was 0.1 µg/mL (≈ 0.274 µM), the ED50 (Escherichia coli [17]) was 2 mg/kg and the MIC (Staphylococcus aureus [18]) was 0.1 µg/mL (≈ 0.274 µM). The Ratio (Bacteria [19]) was 0.057, the ED50 (Streptococcus pyogenes [20]) was 90 mg/kg and the MIC (Enterobacter cloacae) was 0.013 µg/mL (≈ 0.0356 µM). For the same compound, the ED50 (Streptococcus pneumoniae [21]) was 18 mg/kg.
